Experimental data published in PMC3646568 (Protein and peptide letters, 2012).
Like-named read-outs stand apart in the source and are kept apart here. Values belong to the molecule of their own block, whether it stands above or below them.

How the values were obtained:
VEGFR-3 (Homo sapiens) = VEGFR-3 (Homo sapiens) (UniProt P35916); conditions: cited from earlier work
VEGFR-2-Fc = conditions: cited from earlier work
[1] = test system: VEGF or basic fibroblast growth factor (bFGF); conditions: cited from earlier work
recombinant VEGFR-3-Fc = assay type: binding, mouse; conditions: pull-down
In short: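 GST-fused endostatin-containing fragments were incubated with recombinant VEGFR-3-Fc and a range of VEGF-C concentrations. Receptor–ligand complexes were recovered by pull-down and probed by western blot with anti-VEGFR-3 antibody.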

[2] = biological target: T1, recombinant mouse VEGFR-3-Fc (mouse, UniProt P35917 25-775); assay: SPR
T1 sequence (looked up): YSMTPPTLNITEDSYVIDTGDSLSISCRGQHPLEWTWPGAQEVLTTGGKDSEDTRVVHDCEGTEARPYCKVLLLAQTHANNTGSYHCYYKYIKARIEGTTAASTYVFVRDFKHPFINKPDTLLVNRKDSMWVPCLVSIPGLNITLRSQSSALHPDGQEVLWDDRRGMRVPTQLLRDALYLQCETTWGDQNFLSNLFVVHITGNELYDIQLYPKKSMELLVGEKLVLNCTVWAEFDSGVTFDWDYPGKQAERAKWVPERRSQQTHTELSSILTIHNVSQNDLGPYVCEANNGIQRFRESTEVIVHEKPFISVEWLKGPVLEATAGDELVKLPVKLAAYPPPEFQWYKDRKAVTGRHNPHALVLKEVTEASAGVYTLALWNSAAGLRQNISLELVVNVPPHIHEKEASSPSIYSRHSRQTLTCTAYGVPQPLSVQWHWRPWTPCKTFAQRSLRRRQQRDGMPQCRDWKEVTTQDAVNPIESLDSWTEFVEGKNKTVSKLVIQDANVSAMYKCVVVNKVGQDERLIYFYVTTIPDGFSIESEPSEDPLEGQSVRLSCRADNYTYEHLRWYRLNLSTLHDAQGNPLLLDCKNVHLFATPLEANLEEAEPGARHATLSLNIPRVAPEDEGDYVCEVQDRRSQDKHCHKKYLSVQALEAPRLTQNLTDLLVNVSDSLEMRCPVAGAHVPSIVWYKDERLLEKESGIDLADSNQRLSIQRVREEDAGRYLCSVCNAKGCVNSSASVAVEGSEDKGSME

[3] = biological target: VEGFR3-AP (a VEGFR-3 fusion protein); conditions: fully processed VEGF-C binding to VEGFR3-AP; cited from earlier work
[4] = test system: Primary human lung lymphatic endothelial cells (h-LECs); assay: Scratch wound cell migration assay, h-LECs; assay type: cell-based; conditions: 100 ng/mL VEGF-C stimulation, 24 h
In short: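 Confluent h-LECs held serum-free for 24 h, rinsed with DMEM, and scratched with a pipette tip. Washed with PBS, then kept 24 h in experimental medium with 100 ng/mL VEGF-C ± test peptide. Fixed in 4% paraformaldehyde; cells migrating past the scratch counted in ≥3 fields per well, three wells per condition.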

Molecule: VEGF-C (from UniProt P49767)
Kd (VEGFR-3 (Homo sapiens)): 1 nM

Molecule: endostatin
Block of interaction of VEGF-A and VEGFR-2-Fc (VEGFR-2-Fc; 10-min preincubation of endostatin with VEGFR-2-Fc): blocks the interaction of VEGF-A and VEGFR-2-Fc in a dose-dependent manner
Dissociation rate of VEGFR-2-Fc from VEGF and its receptor complex (VEGFR-2-Fc; endostatin 10 μg/mL): does not affect the dissociation rate
Binding to VEGF or bFGF [1]: does not bind to VEGF or basic fibroblast growth factor (bFGF)

Binding of GST-endostatin-containing fragment to VEGFR-3-Fc (recombinant VEGFR-3-Fc; western blot with anti-VEGFR-3 antibody, absence of VEGF-C and low concentration of VEGF-C (lanes 1 and 2)): able to bind VEGFR-3-Fc
Binding of GST-endostatin-containing fragment to VEGFR-3-Fc (recombinant VEGFR-3-Fc; western blot, VEGF-C at a higher concentration (lane 3)): diminished
B1: GST-endostatin-containing fragments: GST-endostatin-containing fragments (protein)
chain: HTHQDFQPVLHLVALNTPLSGGMRGIRGADFQCFQQARAVGLSGTFRAFLSSRLQDLYSIVRRADRGSVPIVNLKDEVLSPSWDSLFSGSQGQLQPGARIFSFDGRDVLRHPAWPQKSVWHGSDPSGRRLMESYCETWRTETTGATGQASSLLSGRLLEQKAASCHNSYIVLCIENSFMTSFSK
modifications: left off: GST, end not stated, kept

koff [2]: 0.672 s⁻¹
kon [2]: 1.41e+07 M⁻¹ s⁻¹
B2: murine endostatin peptide (mEP) (peptide)
peptide: LEQKAASCHNSYIVLCIENSFMTSFSK

B3: VEGF-C: vascular endothelial growth factor C, recombinant; literature KD for fully processed VEGF-C (protein)
chain: FESGLDLSDAEPDAGEATAYASKDLEEQLRSVSSVDELMTVLYPEYWKMYKCQLRKGGWQHNREQANLNSRTEETIKFAAAHYNTEILKSIDNEWRKTQCMPREVCIDVGKEFGVATNTFFKPPCVSVYRCGGCCNSEGLQCMNTSTSYLSKTLFEITVPLSQGPKPVTISFANHTSCRCMSKLDVYRQVHSIIRR
Kd [3]: 1 nM
Repopulation of the scratch surface [4]: approximately 50%
